This note sets out measurements from paper PMC10925177 (bioRxiv, 2024).

The target in test [1] is T1, G9a (Homo sapiens, UniProt Q96KQ7).
T1 sequence (Q96KQ7 1-1210): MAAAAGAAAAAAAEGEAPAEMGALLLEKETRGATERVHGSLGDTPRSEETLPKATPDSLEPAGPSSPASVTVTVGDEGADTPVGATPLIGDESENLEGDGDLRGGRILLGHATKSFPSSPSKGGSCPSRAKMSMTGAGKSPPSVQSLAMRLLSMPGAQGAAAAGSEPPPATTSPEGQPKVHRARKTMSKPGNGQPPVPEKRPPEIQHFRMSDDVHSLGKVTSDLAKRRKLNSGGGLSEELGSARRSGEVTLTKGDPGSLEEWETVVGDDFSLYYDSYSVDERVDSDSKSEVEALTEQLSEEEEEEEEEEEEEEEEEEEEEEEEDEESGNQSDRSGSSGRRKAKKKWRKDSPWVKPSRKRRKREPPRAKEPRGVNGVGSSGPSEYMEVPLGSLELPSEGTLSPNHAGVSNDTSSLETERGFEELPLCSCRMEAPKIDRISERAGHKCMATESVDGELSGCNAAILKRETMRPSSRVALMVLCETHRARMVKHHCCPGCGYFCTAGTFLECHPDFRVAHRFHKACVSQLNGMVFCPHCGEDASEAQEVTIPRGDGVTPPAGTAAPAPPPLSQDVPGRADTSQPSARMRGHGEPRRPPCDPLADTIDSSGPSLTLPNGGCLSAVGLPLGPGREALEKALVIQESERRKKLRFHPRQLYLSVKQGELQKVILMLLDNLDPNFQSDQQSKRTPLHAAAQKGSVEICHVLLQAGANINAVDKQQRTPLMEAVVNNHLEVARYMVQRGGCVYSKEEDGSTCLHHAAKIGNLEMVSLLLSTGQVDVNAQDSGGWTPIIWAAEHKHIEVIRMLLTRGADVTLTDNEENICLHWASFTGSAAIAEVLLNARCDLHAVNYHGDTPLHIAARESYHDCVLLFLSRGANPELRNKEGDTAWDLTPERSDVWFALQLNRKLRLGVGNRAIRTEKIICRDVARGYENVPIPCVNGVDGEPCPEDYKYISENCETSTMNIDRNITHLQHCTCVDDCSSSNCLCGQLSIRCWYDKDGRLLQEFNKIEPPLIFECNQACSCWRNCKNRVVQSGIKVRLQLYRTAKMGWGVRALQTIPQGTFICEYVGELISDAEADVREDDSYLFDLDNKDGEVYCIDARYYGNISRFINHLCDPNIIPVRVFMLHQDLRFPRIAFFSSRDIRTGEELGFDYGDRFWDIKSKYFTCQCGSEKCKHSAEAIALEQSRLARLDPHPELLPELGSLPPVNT
Description: Western blot of G9a protein levels in cancer cells. The conditions noted are these: 24 h, WB. The test is classed as cell-based. The method, boiled down:
(§1)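 Cells (22Rv1, K562, H1299) were treated for 24 h at the indicated concentrations; 22Rv1 time courses were run at 3 μM. Cells were lysed in RIPA with protease inhibitors, and 10–30 μg of protein was resolved by SDS-PAGE and transferred to PVDF. Blots were probed overnight at 4 °C, with vinculin/β-actin as loading controls. Band intensity was normalised to DMSO, with n = 2 independent experiments (mean ± SD).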

The target of test [2] is T2, GLP (Homo sapiens, UniProt Q9H9B1).
T2 sequence (Q9H9B1 1-1298): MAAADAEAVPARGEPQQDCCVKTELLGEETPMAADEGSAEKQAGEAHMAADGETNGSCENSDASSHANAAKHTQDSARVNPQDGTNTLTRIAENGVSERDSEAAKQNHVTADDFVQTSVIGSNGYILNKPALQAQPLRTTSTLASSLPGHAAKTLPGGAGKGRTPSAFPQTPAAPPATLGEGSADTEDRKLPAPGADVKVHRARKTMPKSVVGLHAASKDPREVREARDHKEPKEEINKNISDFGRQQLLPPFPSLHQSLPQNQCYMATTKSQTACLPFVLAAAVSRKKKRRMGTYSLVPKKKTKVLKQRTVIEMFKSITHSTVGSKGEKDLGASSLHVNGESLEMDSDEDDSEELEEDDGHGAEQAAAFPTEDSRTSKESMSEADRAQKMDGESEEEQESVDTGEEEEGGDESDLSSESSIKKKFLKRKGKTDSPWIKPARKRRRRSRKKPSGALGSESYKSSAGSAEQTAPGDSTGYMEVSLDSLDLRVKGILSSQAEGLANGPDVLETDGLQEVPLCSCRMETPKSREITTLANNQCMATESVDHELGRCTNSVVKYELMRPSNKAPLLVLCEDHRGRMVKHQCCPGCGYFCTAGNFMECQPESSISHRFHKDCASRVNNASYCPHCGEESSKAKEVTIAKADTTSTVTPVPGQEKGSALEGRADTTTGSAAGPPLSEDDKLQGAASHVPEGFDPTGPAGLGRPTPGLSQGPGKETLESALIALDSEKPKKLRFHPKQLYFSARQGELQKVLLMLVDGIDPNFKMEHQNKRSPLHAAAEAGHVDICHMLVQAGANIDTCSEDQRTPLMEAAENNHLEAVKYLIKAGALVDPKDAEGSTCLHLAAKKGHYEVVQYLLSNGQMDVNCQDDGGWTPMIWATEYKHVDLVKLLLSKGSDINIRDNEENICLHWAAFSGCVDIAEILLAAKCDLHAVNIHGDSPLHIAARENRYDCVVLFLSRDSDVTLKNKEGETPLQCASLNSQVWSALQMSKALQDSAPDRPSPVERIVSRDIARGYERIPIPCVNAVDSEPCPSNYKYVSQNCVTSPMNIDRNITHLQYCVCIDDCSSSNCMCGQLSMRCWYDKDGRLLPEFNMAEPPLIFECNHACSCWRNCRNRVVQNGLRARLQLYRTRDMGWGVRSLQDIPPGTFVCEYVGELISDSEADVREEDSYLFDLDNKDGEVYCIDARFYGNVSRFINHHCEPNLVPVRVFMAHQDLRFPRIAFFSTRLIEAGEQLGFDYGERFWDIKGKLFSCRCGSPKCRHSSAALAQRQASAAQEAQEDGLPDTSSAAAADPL
Description: Western blot of GLP protein levels in cancer cells. Type of test: cell-based. The settings on record: 24 h, WB. The method, boiled down:
as §1
Background: In western blotting, separated proteins are transferred to a membrane and probed.

Test [3] concerns the target T1, G9a. Description: G9a radioactive methyltransferase assay. Type of test: biochemical. The conditions noted are these: indicated concentrations, duplicate (Figure 4B). The method, boiled down:
(§2)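 Enzyme activity was measured with a radioisotope-based MT HotSpot methyltransferase assay run by a contract laboratory. Test compounds were run at the indicated concentrations, in duplicate. Data are mean ± SD of the two duplicate experiments.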

Test [4] has as its target T2, GLP. Nature of the test: GLP radioactive methyltransferase assay. Type of test: biochemical. The settings on record: indicated concentrations, duplicate (Figure 4C). The method, boiled down: as §2
In a further test the test system is GLP mRNA. Nature of the test: RT-qPCR of GLP mRNA in H1299 cells. The conditions noted are these: 3 μM, 24 h, normalized to DMSO. Type of test: cell-based. The method, boiled down:
(§3)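 H1299 cells were treated with DMSO or test compound at 3 μM for 24 h. Total RNA was extracted and reverse-transcribed to cDNA. qPCR used gene-specific primers for G9a and GLP, and a GAPDH primer set was included.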

For another test, the system named is G9a mRNA. Description: RT-qPCR of G9a mRNA in H1299 cells. The test is classed as cell-based. The settings on record: 3 μM, 24 h, normalized to DMSO. The method in brief:
as §3

Another test has as its system K562 cells. Nature of the test: Cell viability assay. The test is classed as cell-based. The conditions noted are these: 7 days treatment, WST-8 (CCK-8). The method, boiled down:
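K562 cells were grown at 37 °C in 5% CO2 and exposed to serial dilutions of the test compound for 7 days. Viability was read with CCK-8 (WST-8) as absorbance at 450 nm, with 690 nm as reference. IC50 came from curve fitting. Values are mean ± SD from four independent biological experiments.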

`COc1cc2c(NC3CCN(CCCC(=O)NCCC(=O)N[C@H](C(=O)N4C[C@H](O)C[C@H]4C(=O)NCc4ccc(-c5scnc5C)cc4)C(C)(C)C)CC3)nc(N3CCC(F)(F)CC3)nc2cc1OCCCN1CCCC1` [Compound 1, (2S,4R)-1-((S)-2-(3-(4-(4-((2-(4,4-difluoropiperidin-1-yl)-6-methoxy-7-(3-(pyrrolidin-1-yl)propoxy)quinazolin-4-yl)amino)piperidin-1-yl)butanamido)propanamido)-3,3-dimethylbutanoyl)-4-hydroxy-N-(4-(4-methylthiazol-5-yl)benzyl)pyrrolidine-2-carboxamide]: the “G9a degradation, in words” value on G9a [1] (22Rv1 cells, 0.3 or 3 μM) was “moderate”. For the same compound, the “GLP degradation, in words” value on GLP [2] (22Rv1 cells, 0.3 or 3 μM) is recorded as “moderate”.
As for `COc1cc2c(NC3CCN(CCCC(=O)NCCOCCC(=O)N[C@H](C(=O)N4C[C@H](O)C[C@H]4C(=O)NCc4ccc(-c5scnc5C)cc4)C(C)(C)C)CC3)nc(N3CCC(F)(F)CC3)nc2cc1OCCCN1CCCC1` [Compound 11, (2S,4R)-1-((S)-2-(3-(2-(4-(4-((2-(4,4-difluoropiperidin-1-yl)-6-methoxy-7-(3-(pyrrolidin-1-yl)propoxy)quinazolin-4-yl)amino)piperidin-1-yl)butanamido)ethoxy)propanamido)-3,3-dimethylbutanoyl)-4-hydroxy-N-(4-(4-methylthiazol-5-yl)benzyl)pyrrolidine-2-carboxamide], the “G9a degradation, in words” value on G9a [1] (22Rv1 cells, 0.3 or 3 μM) is on record as “did not degrade”.
For the compound `COc1cc2c(NC3CCN(CCCC(=O)NCCOCCOCCC(=O)N[C@H](C(=O)N4C[C@H](O)C[C@H]4C(=O)NCc4ccc(-c5scnc5C)cc4)C(C)(C)C)CC3)nc(N3CCC(F)(F)CC3)nc2cc1OCCCN1CCCC1` [Compound 12, (2S,4R)-1-((S)-2-(tert-butyl)-17-(4-((2-(4,4-difluoropiperidin-1-yl)-6-methoxy-7-(3-(pyrrolidin-1-yl)propoxy)quinazolin-4-yl)amino)piperidin-1-yl)-4,14-dioxo-7,10-dioxa-3,13-diazaheptadecanoyl)-4-hydroxy-N-(4-(4-methylthiazol-5-yl)benzyl)pyrrolidine-2-carboxamide], the “G9a degradation, in words” value at G9a [1] (22Rv1 cells, 0.3 or 3 μM) is recorded as “little or no degradation”. At GLP [2] (22Rv1 cells, 0.3 or 3 μM), the “GLP degradation, in words” value is on record as “little or no degradation”.
For `COc1cc2c(NC3CCN(CCCC(=O)NCCOCCOCCOCCC(=O)N[C@H](C(=O)N4C[C@H](O)C[C@H]4C(=O)NCc4ccc(-c5scnc5C)cc4)C(C)(C)C)CC3)nc(N3CCC(F)(F)CC3)nc2cc1OCCCN1CCCC1` [Compound 13, (2S,4R)-1-((S)-2-(tert-butyl)-20-(4-((2-(4,4-difluoropiperidin-1-yl)-6-methoxy-7-(3-(pyrrolidin-1-yl)propoxy)quinazolin-4-yl)amino)piperidin-1-yl)-4,17-dioxo-7,10,13-trioxa-3,16-diazaicosanoyl)-4-hydroxy-N-(4-(4-methylthiazol-5-yl)benzyl)pyrrolidine-2-carboxamide], at G9a [1] (22Rv1 cells, 0.3 or 3 μM), the “G9a degradation, in words” value is on record as “little or no degradation”. The “GLP degradation, in words” value at GLP [2] (22Rv1 cells, 0.3 or 3 μM) is listed as “little or no degradation”.
For the compound `COc1cc2c(NC3CCN(CCCC(=O)NCCCCCCCCCCCC(=O)N[C@H](C(=O)N4C[C@@H](O)C[C@@H]4C(=O)NCc4ccc(-c5scnc5C)cc4)C(C)(C)C)CC3)nc(N3CCC(F)(F)CC3)nc2cc1OCCCN1CCCC1` [Compound 14, (2R,4S)-1-((S)-2-(12-(4-(4-((2-(4,4-difluoropiperidin-1-yl)-6-methoxy-7-(3-(pyrrolidin-1-yl)propoxy)quinazolin-4-yl)amino)piperidin-1-yl)butanamido)dodecanamido)-3,3-dimethylbutanoyl)-4-hydroxy-N-(4-(4-methylthiazol-5-yl)benzyl)pyrrolidine-2-carboxamide], the “inhibition of G9a enzymatic activity” value at G9a [3] is reported as “similarly inhibited”. Besides, the “inhibition of GLP enzymatic activity” value at GLP [4] is “similarly inhibited”.
As to `COc1cc2c(NC3CCN(C(C)C)CC3)nc(N3CCC(F)(F)CC3)nc2cc1OCCCN1CCCC1` [UNC0642, reference compound], the “inhibition of G9a enzymatic activity” value at G9a [3] is recorded as “similarly inhibited”. For the same compound, the “mRNA levels of GLP” value in the test with GLP mRNA was “did not significantly alter”. Further, the “G9a degradation, in words” value at G9a [1] (K562 cells, 3 μM) is on record as “did not degrade”. The “mRNA levels of G9a” value with G9a mRNA was “did not significantly alter”. The “GLP degradation, in words” value at GLP [2] (K562 cells, 3 μM) is “did not degrade”. Also, the “GI50 of cell growth inhibition (IC50 in the figure)” value with K562 cells is reported as “unable to suppress cell proliferation”. In addition, the “inhibition of GLP enzymatic activity” value at GLP [4] is “similarly inhibited”.
